Measurements taken from ChEMBL document CHEMBL3414473.
Activity calls are given as the source filed them. No cut-off for these calls is given here.

Key:
PrEC = assay: Antiproliferative activity against human PrEC cells assessed as suppression of cell viability after 24 hrs by MTT assay in serum free medium; assay type: cell-based
[1] = molecular target: T1, PH domain leucine-rich repeat-containing protein phosphatase 1 (Homo sapiens, UniProt O60346); assay: Inhibition of PHLPP1-mediated reduction in phosphorylation of MDM2 in human LNCAP cells after 24 hrs by Western blot analysis; assay type: cell-based
T1 sequence (O60346 whole entry, the tested form may be a part): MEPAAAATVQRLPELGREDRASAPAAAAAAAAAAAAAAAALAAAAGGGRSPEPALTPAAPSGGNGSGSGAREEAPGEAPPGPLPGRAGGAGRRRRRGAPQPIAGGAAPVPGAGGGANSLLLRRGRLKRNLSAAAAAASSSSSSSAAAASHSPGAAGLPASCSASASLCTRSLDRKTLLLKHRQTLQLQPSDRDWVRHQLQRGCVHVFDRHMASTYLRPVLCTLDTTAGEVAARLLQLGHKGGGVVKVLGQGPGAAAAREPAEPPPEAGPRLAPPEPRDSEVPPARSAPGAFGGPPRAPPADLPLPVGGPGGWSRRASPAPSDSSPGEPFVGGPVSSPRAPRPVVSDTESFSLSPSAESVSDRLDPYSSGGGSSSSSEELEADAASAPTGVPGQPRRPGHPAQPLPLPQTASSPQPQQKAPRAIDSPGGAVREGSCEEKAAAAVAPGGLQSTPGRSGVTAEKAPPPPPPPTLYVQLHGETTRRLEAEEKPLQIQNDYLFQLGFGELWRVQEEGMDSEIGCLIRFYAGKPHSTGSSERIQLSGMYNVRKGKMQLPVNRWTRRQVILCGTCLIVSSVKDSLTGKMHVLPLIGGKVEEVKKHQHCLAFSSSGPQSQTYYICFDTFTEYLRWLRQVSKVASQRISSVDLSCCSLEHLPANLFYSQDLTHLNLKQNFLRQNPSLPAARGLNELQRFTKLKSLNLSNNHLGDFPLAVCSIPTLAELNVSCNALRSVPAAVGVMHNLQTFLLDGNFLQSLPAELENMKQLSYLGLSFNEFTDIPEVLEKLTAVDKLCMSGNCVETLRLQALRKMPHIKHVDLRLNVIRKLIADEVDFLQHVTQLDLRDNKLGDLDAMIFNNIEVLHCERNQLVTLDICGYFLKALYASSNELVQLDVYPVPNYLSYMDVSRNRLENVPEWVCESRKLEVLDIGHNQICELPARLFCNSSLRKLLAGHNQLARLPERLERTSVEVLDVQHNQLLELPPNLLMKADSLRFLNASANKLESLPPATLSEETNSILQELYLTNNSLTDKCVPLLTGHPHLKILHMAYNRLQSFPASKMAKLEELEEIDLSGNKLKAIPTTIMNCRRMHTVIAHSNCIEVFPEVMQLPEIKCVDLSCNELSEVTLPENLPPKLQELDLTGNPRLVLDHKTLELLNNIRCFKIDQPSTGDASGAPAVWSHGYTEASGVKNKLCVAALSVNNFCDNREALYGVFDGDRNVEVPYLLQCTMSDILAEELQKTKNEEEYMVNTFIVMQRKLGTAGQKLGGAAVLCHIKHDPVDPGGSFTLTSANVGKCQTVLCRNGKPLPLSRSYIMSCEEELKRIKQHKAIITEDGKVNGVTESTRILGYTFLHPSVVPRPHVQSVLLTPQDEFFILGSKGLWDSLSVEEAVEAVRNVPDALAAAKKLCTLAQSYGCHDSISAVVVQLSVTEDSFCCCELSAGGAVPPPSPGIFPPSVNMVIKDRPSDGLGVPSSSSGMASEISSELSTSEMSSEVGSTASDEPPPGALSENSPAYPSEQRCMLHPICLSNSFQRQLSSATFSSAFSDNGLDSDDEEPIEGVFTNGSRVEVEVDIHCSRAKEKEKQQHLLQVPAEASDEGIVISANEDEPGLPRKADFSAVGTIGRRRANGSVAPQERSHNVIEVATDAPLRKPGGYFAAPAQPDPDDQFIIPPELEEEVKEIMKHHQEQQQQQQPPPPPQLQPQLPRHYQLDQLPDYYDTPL
How it was run: (§1)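 LNCaP or PC-3 cells treated at various concentrations for 24 h in serum-free medium. Lysed in SDS buffer (50 mM Tris pH 8, 10 mM EDTA, 1% SDS, protease inhibitors); equal protein run on SDS-PAGE and transferred to nitrocellulose. Primary antibodies 1:1000 overnight at 4 °C, HRP secondary 1:2000; detected by ECL.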

LNCaP [2] = assay: Antiproliferative activity against human LNCAP cells assessed as suppression of cell viability after 24 hrs by MTT assay; assay type: functional, cell-based
How it was run: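 LNCaP cells seeded at 5000/well on poly-L-lysine-coated plates in 10% FBS; 24 h later exposed to agents in serum-free medium for 24 h. Viability expressed as percent of vehicle control; IC50 derived.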

PC-3 [3] = assay: In vivo antitumor efficacy in human PC3 cells xenografted athymic nude mouse assessed as decrease in phosphorylation of Akt at Thr308 in tumor at 50 mg/kg, ip for 21 days relative to vehicle treated control; assay type: functional, organism-based; design: dose 50 mg/kg
How it was run: (§2)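 Athymic nude mice given PC-3 cells sc (1 × 10⁶ per mouse); at about 50 mm³, randomized (n = 7) and dosed once daily for 21 days either ip at 50 mg/kg (vehicle saline/PEG400/DMSO/Tween 80, 65:20:10:5) or by oral gavage at 100 mg/kg (vehicle 0.5% methylcellulose/0.1% Tween 80 in water). Tumor volume measured weekly by calipers (width² × length × 0.52); phospho-proteins checked by Western blotting of tumor lysates.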

[4] = molecular target: T1, PH domain leucine-rich repeat-containing protein phosphatase 1; assay: Inhibition of PHLPP1-mediated reduction in phosphorylation of IKK in human PC3 cells after 24 hrs by Western blot analysis; assay type: cell-based; conditions: PC-3; how it was run: as §1
PC-3 [5] = assay: In vivo antitumor efficacy in human PC3 cells xenografted athymic nude mouse assessed as decrease in phosphorylation of MDM2 in tumor at 50 mg/kg, ip for 21 days relative to vehicle treated control; assay type: functional, organism-based; design: dose 50 mg/kg; how it was run: as §2
LNCaP [6] = assay: Induction of Akt localization to human LNCAP cell membrane at 5 uM after 24 hrs by immunofluorescence staining analysis; assay type: functional, cell-based
How it was run: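 LNCaP cells on poly-L-lysine-coated surfaces, treated in serum-free medium for 24 h. Fixed in 4% formaldehyde, permeabilized with 0.1% Triton X-100, blocked in 1% FBS, primary antibody (1:300) overnight, then Alexa Fluor secondary 2 h; DAPI nuclei; confocal imaging with cross-sectional fluorescence intensity analysis.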

Scaffold protein ILK = molecular target: T2, Scaffold protein ILK (Homo sapiens, UniProt Q13418); assay: Binding affinity to GST-tagged PH domain of ILK (unknown origin) by surface Plasmon resonance spectroscopy
T2 sequence (Q13418 whole entry): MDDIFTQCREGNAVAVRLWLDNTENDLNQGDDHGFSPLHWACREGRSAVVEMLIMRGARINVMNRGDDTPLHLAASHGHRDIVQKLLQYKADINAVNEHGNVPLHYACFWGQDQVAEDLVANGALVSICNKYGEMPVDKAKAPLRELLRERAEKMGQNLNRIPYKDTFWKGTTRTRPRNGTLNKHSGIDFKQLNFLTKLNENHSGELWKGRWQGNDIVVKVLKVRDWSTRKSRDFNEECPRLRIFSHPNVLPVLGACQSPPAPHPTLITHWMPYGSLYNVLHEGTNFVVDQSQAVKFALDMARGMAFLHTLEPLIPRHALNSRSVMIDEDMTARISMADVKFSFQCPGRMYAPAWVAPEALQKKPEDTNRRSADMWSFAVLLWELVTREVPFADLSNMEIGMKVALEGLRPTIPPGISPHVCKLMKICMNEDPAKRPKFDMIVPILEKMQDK
How it was run: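 SPR: GST-tagged PH domain fusion protein immobilized on CM5 chip by amine coupling to about 17000 RU. Analyte injected at 1–20 µM at 30 µL/min; DMSO in samples and running buffer ≤1% (v/v). Kd obtained from sensorgram fitting.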

Cc1c(S(N)(=O)=O)cc2c(c1C)OC(C)(CCCC(C)C)CC2 (stereo not drawn)
Activity (PrEC): Non-toxic | inhibition [1]: Dose-dependent effect | IC50 (LNCaP [2]): 3000 nM | inhibition (PC-3 [3]): inactive | inhibition [4]: Dose-dependent effect | inhibition (PC-3 [5]): Active | Activity (LNCaP [6]): Active | Kd (Scaffold protein ILK): 6.2 µM
